Assay results reported in ChEMBL document CHEMBL1255473, “Homozygous triplicate mutations in three 16S rRNA genes responsible for high-level aminoglycoside resistance in Nocardia farcinica clinical isolates from a Canada-wide bovine mastitis epizootic” (2010).
≈ marks a conversion by molar mass, not a printed value. Calls of active or inactive are those of the source. The calls are words filed in the database; no cut-off is given here.

Legend:
Nocardia farcinica [1] = test: Antimicrobial activity against amikacin-resistant Nocardia farcinica IFM 10580 after 3 days by broth microdilution method; assay type: functional
How it was run: (§1)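 Broth microdilution in BHI medium with a range of aminoglycosides. Cells were incubated at 37°C, OD600 was measured, and the MIC was read on day 3 of incubation.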

Nocardia farcinica [2] = test: Antimicrobial activity against amikacin-susceptible Nocardia farcinica IFM 10152 harboring 16s rRNA A1408G mutant after 3 days by broth microdilution method; assay type: functional; how it was run: as §1
Nocardia farcinica [3] = test: Antimicrobial activity against amikacin-susceptible Nocardia farcinica IFM 10152 harboring 16s rRNA A1408G mutant after 5 days by broth microdilution method; assay type: functional
How it was run: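 Broth microdilution in BHI medium across several aminoglycosides. Cells were held at 37°C and MIC was determined from OD600 on day 5 of incubation.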

Nocardia farcinica [4] = test: Antimicrobial activity against amikacin-susceptible Nocardia farcinica IFM 10152 after 3 days by broth microdilution method; assay type: functional
How it was run: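 Broth microdilution in BHI medium, final inoculum 10^4 CFU/ml. Host strain carried empty pNV19 vector. Cells incubated with serial aminoglycoside concentrations at 37°C for 3 days. MIC read from OD600.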

Nocardia farcinica [5] = test: Antimicrobial activity against amikacin-susceptible Nocardia farcinica IFM 10152-M2 expressing rrnA A1408G and rrnC A1408G mutant genes after 3 days by broth microdilution method; assay type: functional; conditions: IFM 10152-M2, 72 h; how it was run: as §1
Nocardia farcinica [6] = test: Antimicrobial activity against amikacin-susceptible Nocardia farcinica IFM 10152-M3 expressing rrnA A1408G, rrnB A1408G and rrnC A1408G mutant genes after 3 days by broth microdilution method; assay type: functional; conditions: IFM 10152-M3, 72 h; how it was run: as §1
Nocardia farcinica [7] = test: Antimicrobial activity against amikacin-susceptible Nocardia farcinica IFM 10152-M2 expressing wild type rrnB gene and plasmid encoded rrnA A1408G and rrnC A1408G mutant genes after 3 days by broth microdilution method; assay type: functional; conditions: IFM 10152-M2, 72 h; how it was run: as §1
Nocardia farcinica [8] = test: Antimicrobial activity against amikacin-susceptible Nocardia farcinica isolate IFM 10152-M2 assessed as cell growth at 1024 ug/ml after 24 hrs; assay type: functional, organism-based
Nocardia farcinica [9] = test: Antimicrobial activity against amikacin-susceptible Nocardia farcinica isolate IFM 10152-M3 assessed as cell growth at 1024 ug/ml at <12 hrs; assay type: functional, organism-based
Nocardia farcinica [10] = test: Antimicrobial activity against amikacin-resistant Nocardia farcinica IFM 10580 assessed as cell growth at 1024 ug/ml at <12 hrs; assay type: functional, organism-based
How it was run: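 Cells were cultured in the presence of 1,024 μg/ml amikacin and growth was followed over time.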

Nocardia farcinica [11] = test: Antimicrobial activity against amikacin-susceptible Nocardia farcinica isolate IFM 10152-M2 assessed as cell growth at 1024 ug/ml after 24 hrs

## NC[C@H]1O[C@H](O[C@H]2[C@H](O)[C@@H](O[C@H]3O[C@H](CO)[C@@H](O)[C@H](N)[C@H]3O)[C@H](N)C[C@@H]2N)[C@H](N)C[C@@H]1O [TOBRAMYCIN]
Nocardia farcinica [1]; IFM 10580, 72 h
  MIC: > 1020 µg/mL
Nocardia farcinica [2]; IFM 10152, 72 h
  MIC: 64 µg/mL (≈ 137 µM)
Nocardia farcinica [3]; IFM 10152, 120 h
  MIC: > 1020 µg/mL
Nocardia farcinica [4]; IFM 10152, 72 h
  MIC: 32 µg/mL (≈ 68.4 µM)

## NC[C@@H]1O[C@H](O[C@H]2[C@@H](O)[C@H](O[C@@H]3[C@@H](O)[C@H](N)C[C@H](N)[C@H]3O[C@H]3O[C@H](CN)[C@@H](O)[C@H](O)[C@H]3N)O[C@@H]2CO)[C@H](N)[C@@H](O)[C@@H]1O [FRAMYCETIN]
Nocardia farcinica [1]; IFM 10580, 72 h
  MIC: > 1020 µg/mL
Nocardia farcinica [2]; IFM 10152, 72 h
  MIC: > 1020 µg/mL
Nocardia farcinica [3]; IFM 10152, 120 h
  MIC: > 1020 µg/mL
Nocardia farcinica [4]; IFM 10152, 72 h
  MIC: 16 µg/mL (≈ 26 µM)

## CCN[C@@H]1C[C@H](N)[C@@H](O[C@H]2OC(CN)=CC[C@H]2N)[C@H](O)[C@H]1O[C@H]1OC[C@](C)(O)[C@H](NC)[C@H]1O [NETILMICIN]
Nocardia farcinica [1]; IFM 10580, 72 h
  MIC: > 1020 µg/mL
Nocardia farcinica [2]; IFM 10152, 72 h
  MIC: 4 µg/mL (≈ 8.41 µM)
Nocardia farcinica [3]; IFM 10152, 120 h
  MIC: 32 µg/mL (≈ 67.3 µM)
Nocardia farcinica [4]; IFM 10152, 72 h
  MIC: < 1 µg/mL

## CN[C@H]1C[C@@H](N)[C@H](O)[C@@H](O[C@@H]2O[C@H](CO)[C@H](O)[C@H]3O[C@@]4(O[C@H]23)O[C@H]([C@H](N)CO)[C@H](O)[C@H](O)[C@H]4O)[C@@H]1O
Nocardia farcinica [1]; IFM 10580, 72 h
  MIC: 32 µg/mL (≈ 60.7 µM)
Nocardia farcinica [2]; IFM 10152, 72 h
  MIC: 32 µg/mL (≈ 60.7 µM)
Nocardia farcinica [3]; IFM 10152, 120 h
  MIC: 32 µg/mL (≈ 60.7 µM)
Nocardia farcinica [4]; IFM 10152, 72 h
  MIC: 32 µg/mL (≈ 60.7 µM)

## NCC[C@H](O)C(=O)N[C@@H]1C[C@H](N)[C@@H](O[C@H]2O[C@H](CN)[C@@H](O)[C@H](O)[C@H]2O)[C@H](O)[C@H]1O[C@H]1O[C@H](CO)[C@@H](O)[C@H](N)[C@H]1O [AMIKACIN]
Nocardia farcinica [1]; IFM 10580, 72 h
  MIC: > 1020 µg/mL
Nocardia farcinica [2]; IFM 10152, 72 h
  MIC: 64 µg/mL (≈ 109 µM)
Nocardia farcinica [3]; IFM 10152, 120 h
  MIC: > 1020 µg/mL
Nocardia farcinica [5]
  MIC: < 1 µg/mL
Nocardia farcinica [6]
  MIC: > 1020 µg/mL
Nocardia farcinica [7]
  MIC: > 1020 µg/mL
Nocardia farcinica [8]
  Activity: inactive
Nocardia farcinica [9]
  Activity: inactive
Nocardia farcinica [10]
  Activity: inactive
Nocardia farcinica [4]; IFM 10152, 72 h
  MIC: < 1 µg/mL
Nocardia farcinica [11]
  Activity: inactive

## NCC[C@H](O)C(=O)N[C@@H]1C[C@H](N)[C@@H](O[C@H]2O[C@H](CN)CC[C@H]2N)[C@H](O)[C@H]1O[C@H]1O[C@H](CO)[C@@H](O)[C@H](N)[C@H]1O [ARBEKACIN]
Nocardia farcinica [1]; IFM 10580, 72 h
  MIC: > 1020 µg/mL
Nocardia farcinica [2]; IFM 10152, 72 h
  MIC: 2 µg/mL (≈ 3.62 µM)
Nocardia farcinica [3]; IFM 10152, 120 h
  MIC: > 1020 µg/mL
Nocardia farcinica [4]; IFM 10152, 72 h
  MIC: < 1 µg/mL

## GENTAMICIN
Nocardia farcinica [1]
  MIC: > 1020 µg/mL
Nocardia farcinica [2]
  MIC: 256 µg/mL
Nocardia farcinica [3]
  MIC: > 1020 µg/mL
Nocardia farcinica [4]
  MIC: 64 µg/mL

## NC[C@@H]1O[C@H](O[C@H]2[C@@H](O)[C@H](O[C@@H]3[C@@H](O)[C@H](N)C[C@H](N)[C@H]3O[C@H]3O[C@H](CO)[C@@H](O)[C@H](O)[C@H]3N)O[C@@H]2CO)[C@H](N)[C@@H](O)[C@@H]1O [PAROMOMYCIN]
Nocardia farcinica [1]; IFM 10580, 72 h
  MIC: > 1020 µg/mL
Nocardia farcinica [2]; IFM 10152, 72 h
  MIC: > 1020 µg/mL
Nocardia farcinica [3]; IFM 10152, 120 h
  MIC: > 1020 µg/mL
Nocardia farcinica [4]; IFM 10152, 72 h
  MIC: 8 µg/mL (≈ 13 µM)

## CN[C@@H]1[C@@H](O[C@H]2O[C@H](CO)[C@@H](N)[C@H](O)[C@H]2O)OC2C[C@@H](N)[C@@H](O[C@H]3[C@H](O)[C@@H](O)[C@H](N)C[C@@H]3N)OC2[C@@H]1O (some centres undefined) [APRAMYCIN]
Nocardia farcinica [1]; IFM 10580, 72 h
  MIC: > 1020 µg/mL
Nocardia farcinica [2]; IFM 10152, 72 h
  MIC: 64 µg/mL (≈ 119 µM)
Nocardia farcinica [3]; IFM 10152, 120 h
  MIC: 256 µg/mL (≈ 474 µM)
Nocardia farcinica [4]; IFM 10152, 72 h
  MIC: 32 µg/mL (≈ 59.3 µM)

## NC[C@H]1O[C@H](O[C@H]2[C@H](O)[C@@H](O[C@H]3O[C@H](CO)[C@@H](O)[C@H](N)[C@H]3O)[C@H](N)C[C@@H]2N)[C@H](O)[C@@H](O)[C@@H]1O [KANAMYCIN]
Nocardia farcinica [1]; IFM 10580, 72 h
  MIC: > 1020 µg/mL
Nocardia farcinica [2]; IFM 10152, 72 h
  MIC: > 1020 µg/mL
Nocardia farcinica [3]; IFM 10152, 120 h
  MIC: > 1020 µg/mL
Nocardia farcinica [4]; IFM 10152, 72 h
  MIC: 256 µg/mL (≈ 528 µM)

## CN[C@@H]1[C@@H](O)[C@@H](O[C@@H]2[C@@H](O)[C@H](O[C@H]3O[C@H](CN)[C@@H](O)[C@H](O)[C@H]3O)[C@@H](N)C[C@H]2NC(=O)[C@@H](O)CN)OC[C@]1(C)O [ISEPAMICIN]
Nocardia farcinica [1]; IFM 10580, 72 h
  MIC: > 1020 µg/mL
Nocardia farcinica [2]; IFM 10152, 72 h
  MIC: 16 µg/mL (≈ 28.1 µM)
Nocardia farcinica [3]; IFM 10152, 120 h
  MIC: 128 µg/mL (≈ 225 µM)
Nocardia farcinica [4]; IFM 10152, 72 h
  MIC: < 1 µg/mL

## CN[C@@H]1[C@H](O[C@H]2[C@H](O[C@H]3[C@H](O)[C@@H](O)[C@H](N=C(N)N)[C@@H](O)[C@@H]3N=C(N)N)O[C@@H](C)[C@]2(O)C=O)O[C@@H](CO)[C@H](O)[C@H]1O [STREPTOMYCIN]
Nocardia farcinica [1]; IFM 10580, 72 h
  MIC: 128 µg/mL (≈ 220 µM)
Nocardia farcinica [2]; IFM 10152, 72 h
  MIC: 64 µg/mL (≈ 110 µM)
Nocardia farcinica [3]; IFM 10152, 120 h
  MIC: 128 µg/mL (≈ 220 µM)
Nocardia farcinica [4]; IFM 10152, 72 h
  MIC: 64 µg/mL (≈ 110 µM)

## NC[C@H]1O[C@H](O[C@H]2[C@H](O[C@@H]3O[C@H](CO)[C@@H](O)[C@H]3O)[C@@H](O)[C@H](N)C[C@@H]2N)[C@H](N)[C@@H](O)[C@@H]1O [RIBOSTAMYCIN]
Nocardia farcinica [1]; IFM 10580, 72 h
  MIC: > 1020 µg/mL
Nocardia farcinica [2]; IFM 10152, 72 h
  MIC: > 1020 µg/mL
Nocardia farcinica [3]; IFM 10152, 120 h
  MIC: > 1020 µg/mL
Nocardia farcinica [4]; IFM 10152, 72 h
  MIC: 256 µg/mL (≈ 563 µM)
